Measured values from different studies.
Each line is one published result; the experiments were not run side by side.
Target: Testis-specific serine/threonine-protein kinase 1 (TSSK1B, Homo sapiens, UniProt Q9BXA7)
Sequence (Q9BXA7 1-367, as in one of the studies): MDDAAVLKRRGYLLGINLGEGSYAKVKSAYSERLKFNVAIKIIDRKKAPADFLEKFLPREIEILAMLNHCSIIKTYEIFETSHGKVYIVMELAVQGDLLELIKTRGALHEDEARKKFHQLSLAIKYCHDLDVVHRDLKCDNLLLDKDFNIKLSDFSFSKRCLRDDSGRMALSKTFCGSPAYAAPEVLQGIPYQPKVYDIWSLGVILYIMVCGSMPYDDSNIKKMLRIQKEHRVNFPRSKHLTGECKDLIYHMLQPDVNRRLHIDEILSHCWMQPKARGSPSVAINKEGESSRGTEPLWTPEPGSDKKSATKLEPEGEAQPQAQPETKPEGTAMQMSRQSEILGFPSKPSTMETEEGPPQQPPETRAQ

`Cn1cc(-c2cccc(N3CCc4c(sc5c4CC(C)(C)C5)C3=O)c2CO)cc(Nc2ccncn2)c1=O` gave an inhibition of 5% (enzyme activity; inhibitor; 1 µM).
The remaining binding of `Nc1ncc(-c2nc(N3CCOCC3)nc(N3CCOCC3)n2)c(C(F)F)n1` is reported as 100% (binding; competition with immobilised ligand; 10 µM).
`Cc1nn(C)cc1-c1nc2c(N3CCN(Cc4ccc(Cl)cc4)CC3)c(Cl)cnc2[nH]1` has a remaining binding of 100% (binding; competition with immobilised ligand; 1 µM).
For `O=c1[nH]c2ccccc2n1C1CCN(Cc2ccc(-c3[nH]c4cc5ncnc5cc4nc3-c3ccccc3)cc2)CC1`, the remaining signal was 96.5% (cell-free assay; 0.5 µM).
`COc1ncccc1-c1cnn2ccc(N3CCN(C(=O)OC(C)C)CC3)nc12` has a remaining binding of 54% (binding; competition with immobilised ligand; 1 µM).
`Cn1cncc1[C@@](O)(COc1ccc(C#N)cc1-c1ccc(OC(F)(F)F)cc1)c1ccc(C#N)cc1` gave a remaining binding of 70% (cell-free assay; competition with immobilised ligand; 1 µM).
With `Cn1cc(-c2cc(F)cc(N3CCn4c(cc5c4CCCC5)C3=O)c2CO)cc(Nc2ccc(N3CCN(C4COC4)CC3)cn2)c1=O` the inhibition was 9% (enzyme activity; inhibitor; 0.1 µM).
With `CC(C)(C)c1cc(C=C(C#N)C#N)cc(Br)c1O` the remaining activity was 95.6% (enzyme activity; inhibitor; 0.5 µM).
For `N#CC1(c2ccccn2)CCN(Cc2cc(C(=O)O)c(=O)n3ccccc23)CC1`, the remaining binding was 74% (cell-free assay; competition with immobilised ligand; 1 µM).
For `COc1cc(Nc2ncc(F)c(Nc3ccc4c(n3)NC(=O)C(C)(C)O4)n2)cc(OC)c1OC`, the inhibition was 97% (binding; 10 µM).
